This is an account of results in ChEMBL document CHEMBL1157911, “A prodrug approach towards the development of tricyclic-based FBPase inhibitors” (Bioorg Med Chem Lett, 2010).

The nature of data set [1]: Solubility at pH 6.8. The class given is physicochemical. The note with it: buffer. A digest of the protocol:
(§1)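 Solubility measured in Japanese Pharmacopoeia test fluids: first fluid (JP1, pH 1.2, simulating gastric conditions) and second fluid (JP2, pH 6.8, simulating intestinal conditions).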

Data set [2] in a line: Solubility at pH 1.2. The class given is physicochemical. The note with it: buffer. Put shortly: as §1
Another data set addresses Cytochrome P450 3A4 (Homo sapiens, UniProt P08684). Kind of data set: Inhibition of CYP3A4. The class given is ADME.
Data set [3] is described as follows: Inhibition of fructose-1,6-bisphosphatase in monkey hepatocytes assessed as glucose production. The class given is cell-based. As to conditions: Macaca mulatta, Hepatocyte.

Converted amounts (≈) assume the structure as drawn.

Chain of Cytochrome P450 3A4 (P08684 whole entry): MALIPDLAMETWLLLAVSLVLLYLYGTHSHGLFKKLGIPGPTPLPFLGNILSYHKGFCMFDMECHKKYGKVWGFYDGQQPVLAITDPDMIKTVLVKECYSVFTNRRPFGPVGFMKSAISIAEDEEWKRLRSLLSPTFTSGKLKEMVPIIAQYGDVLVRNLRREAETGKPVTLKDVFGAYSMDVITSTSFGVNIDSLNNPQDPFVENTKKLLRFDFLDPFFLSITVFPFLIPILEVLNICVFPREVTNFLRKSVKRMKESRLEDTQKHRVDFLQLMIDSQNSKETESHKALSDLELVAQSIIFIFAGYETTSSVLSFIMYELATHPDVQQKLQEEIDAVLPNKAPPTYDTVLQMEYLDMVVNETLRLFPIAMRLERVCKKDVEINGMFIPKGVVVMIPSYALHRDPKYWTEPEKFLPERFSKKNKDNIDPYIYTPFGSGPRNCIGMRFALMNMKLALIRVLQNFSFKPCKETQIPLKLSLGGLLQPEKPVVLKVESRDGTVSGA

In general, solubility refers to the concentration that dissolves in the medium under given conditions. As usually defined, the IC50 is the point on the concentration scale where inhibition reaches its midpoint. As to `Cc1cc(OC[P@@]2(=O)OCC[C@@H](c3cccc(Cl)c3)O2)c2c(c1C)Cc1scnc1-2`, the solubility in data set [1] was below 0.5 µg/mL; in data set [2] it was 19 µg/mL (≈ 41.1 µM). Also, the values for the IC50 (against Cytochrome P450 3A4; in data set [3]) were 0.42 µM and 15 µM, respectively.

Regarding `Cc1cc(OC[P@@]2(=O)OCC[C@@H](c3cccnc3C)O2)c2c(c1C)Cc1scnc1-2`, the solubility in data set [1] worked out at 84 µg/mL (≈ 190 µM); in data set [2], 88 µg/mL (≈ 199 µM). The IC50 is 15 µM against Cytochrome P450 3A4 and 4 µM in data set [3].

For the compound `CCOC(=O)[C@H](C)NP(=O)(COc1cc(C)c(C)c2c1-c1ncsc1C2)N[C@@H](C)C(=O)OCC`, the results for the solubility in data set [1] and in data set [2] were 66 µg/mL (≈ 130 µM) and 27 µg/mL (≈ 53 µM), respectively. In addition, the IC50 at Cytochrome P450 3A4 came to 0.58 µM; in data set [3], 6.8 µM.

Turning to `Cc1cc(OC[P@]2(=O)OCC[C@@H](c3cccc(Cl)c3)O2)c2c(c1C)Cc1scnc1-2`, the solubility in data set [1] and in data set [2] was below 0.5 µg/mL throughout. For the same compound, the IC50 was 2.7 µM against Cytochrome P450 3A4 and above 100 µM in data set [3].

As to `Cc1cc(OC[P@@]2(=O)OCC[C@@H](c3ccncc3)O2)c2c(c1C)Cc1scnc1-2` (racemic), the solubility stood at 51 µg/mL (≈ 119 µM) in data set [1] and 88 µg/mL (≈ 205 µM) in data set [2]. For the same compound, the IC50 in data set [3] is 41 µM.

For `Cc1cc(OC[P@]2(=O)OCC[C@H](c3cccnc3C)O2)c2c(c1C)Cc1scnc1-2` (racemic), the solubility in data set [1] was 83 µg/mL (≈ 188 µM); in data set [2], 87 µg/mL (≈ 197 µM). In addition, the figures for the IC50 (at Cytochrome P450 3A4; in data set [3]) were 5.8 µM and 11 µM, respectively.

Take `Cc1ccncc1[C@@H]1CCO[P@](=O)(COc2cc(C)c(C)c3c2-c2ncsc2C3)O1` (racemic): the results for the solubility in data set [1] and in data set [2] were 81 µg/mL (≈ 183 µM) and above 100 µg/mL, respectively. Further, the IC50 was 5.2 µM at Cytochrome P450 3A4 and above 100 µM in data set [3].

`Cc1cc(OC[P@@]2(=O)OCC[C@@H](c3ccc(Cl)cc3)O2)c2c(c1C)Cc1scnc1-2` (racemic): the figures for the solubility in data set [1] and in data set [2] were below 0.5 µg/mL and 4.4 µg/mL (≈ 9.53 µM), respectively. In addition, the IC50 on Cytochrome P450 3A4 was determined as 0.65 µM; in data set [3], 66 µM.

Take `Cc1cc(OC[P@]2(=O)OCC[C@@H](c3ccc(Cl)cc3)O2)c2c(c1C)Cc1scnc1-2` (racemic): the solubility in data set [1] and in data set [2] was below 0.5 µg/mL throughout. Besides, the 50% inhibitory concentration (IC50) was 0.73 µM at Cytochrome P450 3A4 and above 100 µM in data set [3].

For `Cc1cc(OC[P@@]2(=O)OCC[C@@H](c3cccnc3)O2)c2c(c1C)Cc1scnc1-2` (racemic), the values for the solubility in data set [1] and in data set [2] were 84 µg/mL (≈ 196 µM) and 86 µg/mL (≈ 201 µM), respectively. Moreover, the IC50 against Cytochrome P450 3A4 came to 2.9 µM; in data set [3], 8.8 µM.

On to `COc1cccc([C@@H]2CCO[P@](=O)(COc3cc(C)c(C)c4c3-c3ncsc3C4)O2)c1` (racemic), for which the solubility in data set [1] amounted to 0.8 µg/mL (≈ 1.75 µM); in data set [2], 17 µg/mL (≈ 37.2 µM). Besides, the IC50 was 0.27 µM at Cytochrome P450 3A4 and above 100 µM in data set [3].

For the compound `COc1cccc([C@@H]2CCO[P@@](=O)(COc3cc(C)c(C)c4c3-c3ncsc3C4)O2)c1` (racemic), the solubility in data set [1] and in data set [2] was below 0.5 µg/mL throughout. Besides, the figures for the IC50 (against Cytochrome P450 3A4; in data set [3]) were 0.3 µM and above 100 µM, respectively.

As for `Cc1cc(OC[P@@]2(=O)OCC[C@@H](c3ccccn3)O2)c2c(c1C)Cc1scnc1-2` (racemic), the solubility turned out to be 73 µg/mL (≈ 170 µM) in data set [1] and 86 µg/mL (≈ 201 µM) in data set [2]. For the same compound, the IC50 came to 8.4 µM at Cytochrome P450 3A4 and 22 µM in data set [3].
